# Measles CPE = compounds protecting cells from measles virus cytopathic effect, primary screen, measles RdRp inhibitor project, single point, MLSMR library, absorbance | Measles virus-infected cells, CPE protection | actives 1.5% (n = 140,000) | protection (pct of control), % at 4 µM; in the data active = protection mostly above about 24%, no sharp cut-off; inactive = mostly below about 26%
# Yeast growth inh = growth inhibitors of yeast BB579 in restrictive medium, primary screen, yeast lifespan-shortening project, S. cerevisiae; AID 804, 2007; actives 0.51% (n = 140,000); inhibition, % at 10 µM; OD615, 48 h;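 active = inhibition above a set limit, 3 SD over the mean compound inhibition, cut at about 44% in these data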
#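 System: DeaD yeast strain BB579; buffer or medium: CSMM-D dextrose restrictive medium; technique: OD at 615 nm; schedule: 4 h cell preincubation, 48 h compound exposure, 30 °C humidified; doses: single 10 µM dose; controls: amphotericin B 10 µg/mL, positive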
# RAM network inh = inhibitors of the yeast RAM network, primary screen, dse1pr::URA3 reporter, 5-FOA selection. inhibition, % at 50 µM. actives 1.8% (n = 190,000). S. cerevisiae dse1pr::URA3 reporter, 5-FOA growth OD615, 2 d; analog-sensitive cbk1-as2 kinase mutant strain;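 active = inhibition above a set limit, 3 SD over mean compound inhibition, cut at about 8.4% in these data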;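 also: 0% = DMSO-only wells with no growth and 100% = 10 µM 1-NA-PP1 full growth; inhibition rescues growth on 5-FOA so higher OD means more RAM inhibition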
# Yeast lifespan up = compounds extending yeast replicative lifespan, primary screen, S. cerevisiae, OD615; S. cerevisiae growth with nicotinamide; deaD strain in restrictive glucose medium; inhibition of the nicotinamide effect, % at 10 µM; actives 0.68% (n = 130,000); AID 775, 2007;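 active = inhibition above a set limit, placed 3 SD over the median of all compounds, cut at about 26% in these data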;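 also: 0% = nicotinamide-treated wells and 100% = cells grown without nicotinamide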
#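 System: Modified budding yeast, DeaD strain | Buffer or medium: Restrictive glucose medium | Also added: 1.5 mM nicotinamide | Doses: 10 µM single point, 0.25% DMSO | Schedule: 48 h compound exposure at 30 °C, humidified | Detection: Absorbance at 615 nm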
# * hit, by the source's call; . = no result given. In the library only some 3.6% were active in any assay of this set; here they are far more common.
SMILES,Measles CPE,Yeast growth inh,RAM network inh,Yeast lifespan up
CCOC(=O)c1c(NC(=O)Cn2nc(C(F)(F)F)cc2C)sc(C)c1C,11,-5,5,4
CCN(CC)S(=O)(=O)c1ccc(C(=O)OCCN2C(=O)c3cccc4c(N5CCOCC5)ccc(c34)C2=O)cc1,5,-66,10*,8
C[C@H](CO)NC(=O)[C@H](C)[C@H]1C[C@]1(C)[C@H](NC(=O)OCc1ccccc1)c1ccccc1,17,-38,0,3
CCc1ccc(Nc2nnc(SCC(=O)NCCN3C(=O)CSC3=O)s2)cc1,17,-6,3,0
Cc1ccc(N2C(=O)[C@@H]3Cc4ccccc4CN3C2=O)cc1,10,-31,0,-3
Cc1ccc(-n2c(SCC(=O)NCc3ccco3)nc3sc4c(c3c2=O)CC(C)(C)SC4)cc1,9,-66,10*,25
Cc1ccc(NC(=O)NNC(=O)C2CCN(Cc3ccc(F)cc3Cl)CC2)cc1,.,.,1,.
Clc1ccc(CSc2cc3c(nn2)-c2ccccc2CC3)cc1,9,-43,10*,-2
O=C(NC1CCCCC1)C(c1cccnc1)N(C(=O)CCl)c1cccc(Cl)c1 (configuration not stated),0,-23,-1,-2
Nc1ccc(CSc2ccc(Cl)cc2)cc1,.,.,2,.
O=C(COc1ccccc1)N1CCN(c2ccccc2)CC1,3,-28,0,0
CC(C)C[C@H](NC(=O)c1nc[nH]c1C(=O)NC(c1ccccc1)c1ccccc1)C(=O)OCc1ccccc1,.,.,6,.
COc1ccc(C(=O)C23CC4CC(C2)CC(C(=O)c2ccc(OC)cc2)(C4)C3)cc1,.,.,9.1*,.
O=C(CN1CCN(c2ccccc2)CC1)Nc1ccccc1C(F)(F)F,32*,-17,1,-6
O=C(c1ccccc1)c1ccc2nc(-c3ccco3)c(-c3ccco3)nc2c1,.,.,7,.
CC1=NNC(=O)/C1=C\c1cn(-c2ccccc2)nc1-c1cccs1,0,96*,2,-2
O=C(O)c1ccccc1C(=O)NCc1cccnc1,32*,-13,1,0
S=c1[nH]nc(COc2ccccc2)n1/N=C/c1ccncc1,.,.,2,.
Cc1ccc(S(=O)(=O)N(CC(=O)Nc2ccccc2C(=O)O)c2ccccc2)cc1,.,.,8.7*,.
COc1ccc(-c2nc(C#N)c(NCc3ccc(F)cc3)o2)cc1OC,15,-7,8.9*,-13
CCCNC(=O)Cn1cnc2sc(C(=O)NCCN(CC)CC)c(C)c2c1=O,37*,-39,1,-6
COCCCNC(=O)CN1C(=O)/C(=C\c2ccc(C)cc2)Sc2ccccc21,9,-24,6,1
CCOC(=O)c1c(C)n(C)c2ccc(OC(=O)c3ccoc3)cc12,39*,-41,4,-24
Cc1cccc(N2CCN(C(=O)Cc3c(C(=O)O)[nH]c4ccc(Cl)cc34)CC2)c1C,8,-39,2,-8
COc1cccc(C(=O)N/N=c2\sc3ccccc3n2C)c1,26*,-4,1,-1
SMILES,Measles CPE,Yeast growth inh,RAM network inh,Yeast lifespan up
O=C(CSc1cccc[n+]1[O-])Nc1ccc2c(c1)OCCO2,.,.,1,.
O=C1/C(=C/c2cccnc2)CCC/C1=C\c1cccnc1,0,2,0,74*
COC(=O)/C(=C1/Oc2cc3c(cc2S1)OCO3)C(F)(F)F,7,-58,3,37*
COc1ccc(C2=NN(C(=O)CSc3ncccn3)C(c3ccc(OC)cc3)C2)cc1 (configuration not stated),63*,-41,4,4
CCOc1ccccc1N1CCN(CC(=O)N(CC(C)C)c2c(N)n(CC(C)C)c(=O)[nH]c2=O)CC1,.,.,1,.
COCCN1C(=O)C(=O)/C(=C(/O)c2ccc(C)cc2)C1c1ccccn1 (configuration not stated),.,.,1,.
COc1cccc(/C=C2\C(=O)N(c3cccc(C)c3)C(=O)c3ccccc32)c1,21,-10,3,48*
c1coc(-c2nc3ccccc3nc2-c2ccco2)c1,41*,2,2,-15
CCOC(=O)c1c(C)n(C)c2ccc(OC(=O)c3ccc([N+](=O)[O-])cc3)cc12,9,-37,5,0
COC(=O)c1ccc(C)c(NC(=O)c2c(-c3ccccc3)noc2C)c1,16,9,2,-12
COc1cc(-n2c(=O)c3ccccc3n(CC(=O)c3ccccc3)c2=O)cc(OC)c1OC,.,.,5,.
Cc1cc(=O)oc(C)c1C(=O)NCCCN1CCN(c2ccc(F)cc2)CC1,43*,-35,1,-5
Cc1ccc(C(=O)Oc2ccc(Cl)c3cccnc23)cc1[N+](=O)[O-],5,68*,1,-28
CCCN(C(=O)c1ccco1)c1nnc(-c2ccccc2C)s1,.,.,2,.
CC(C)Cc1cc(C(=O)Nc2sc3c(c2C#N)CCCC3)no1,35,-34,9.9*,-3
COc1cccc(-c2cc(C(F)(F)F)nc(NCc3ccco3)n2)c1,10,-72,8.9*,-9
COc1ccc(C=C(c2ccc(OC)cc2)c2ccc(OC)cc2)cc1,0,-67,8.5*,-2
Cc1ccc(C)c(S(=O)(=O)N2CC(=O)N(CCc3ccccc3)C(=O)C2)c1,2,-46,7,2
COc1ccc(Br)cc1C(=O)Nc1ccc(NC(=O)c2ccco2)cc1,14,-61,3,-9
O=C(CN1CCN(C(=O)c2ccco2)CC1)Nc1ccccc1-c1ccccc1,10,-24,-1,-18
COc1ccc(/C=C2\SC(N3CCc4ccccc4C3)=NC2=O)cc1OC,24,-7,4,-3
COc1ccc(NC(=O)C(c2cc3c(cc2[N+](=O)[O-])OCO3)N2CCN(C=O)CC2)cc1 (configuration not stated),23*,-1,0,-2
CCC(=O)NNc1ncnc2ccccc12,92*,-12,0,-6
CCCc1nn(C)c(C(=O)Nc2ccc3ccccc3c2)c1Cl,18,-28,11*,0
CCOC(=O)c1sc(NN=C(C(=O)OC)C(=O)OC)c(C(=O)OCC)c1C,18,-57,6,2
SMILES,Measles CPE,Yeast growth inh,RAM network inh,Yeast lifespan up
O=C(O)c1cccc(NC(=O)c2cccc(S(=O)(=O)N3CCc4ccccc4C3)c2)c1,.,.,5,.
Cc1nn(C)c(C)c1C1C(C#N)=C(N)OC2=C1C(=O)CCC2 (configuration not stated),18,-41,1,2
O=C(O)CSc1nnc(Cn2nnc3ccccc32)n1CCc1ccccc1,28*,-7,2,-5
COc1ccc(N2CCN(C(=O)c3ccc(NS(=O)(=O)c4cccc(F)c4)cc3)CC2)cc1,19*,-50,2,-11
CCOC(=O)/C(=C/c1ccc(OC(=O)c2ccccc2)cc1)C(C)=O,11,17,2,33*
CCOC(=O)c1cnc2c(-c3ccccc3OC)c(C)nn2c1C,.,.,4,.
CC(=O)c1cccc(N(C(=O)Cn2nnc3ccccc32)C(C(=O)NCC2CCCO2)c2ccc(N3CCOCC3)cc2)c1 (configuration not stated),.,.,11*,.
CC1=NN(Cc2ccccc2)C(=O)C1C(c1ccc(Cl)cc1)C(C#N)C#N (configuration not stated),9,-27,3,41*
Cc1cccc2c1N1C(=O)c3c(C(=O)O)cccc3C1CC2C (configuration not stated),18,-24,-1,.

# Source: PubChem
